Test [1] concerns the target biotinylated STARD3 FFAT peptide (residues 200-216), pS209 (human). The test can be described thus: SPR. A general note: SPR reads the build-up and loss of mass on a sensor chip optically.
For test [2], the target named is biotinylated STARD3 FFAT peptide (residues 200-216), pS209 + pS213 (human). Briefly: SPR.
The target of test [3] is recombinant MSP domain of VAP-B (1-210), C-terminal His6 (human, UniProt O95292 1-210). Briefly: pull-down.
The target of test [4] is T1, recombinant MSP domain of VAP-A (8-212), C-terminal His6 (human, UniProt Q9P0L0 8-212).
T1 sequence (looked up): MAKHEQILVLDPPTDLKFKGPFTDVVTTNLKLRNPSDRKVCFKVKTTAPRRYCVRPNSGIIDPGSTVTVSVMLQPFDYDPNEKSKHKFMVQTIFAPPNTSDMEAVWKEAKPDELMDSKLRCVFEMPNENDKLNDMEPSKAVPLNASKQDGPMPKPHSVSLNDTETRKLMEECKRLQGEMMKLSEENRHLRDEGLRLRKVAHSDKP
Briefly: pull-down.

Test [5] concerns the target T2, recombinant MSP domain of MOSPD2 K363L (human, UniProt Q8NHP6 282-490, K363L).
T2 sequence (looked up): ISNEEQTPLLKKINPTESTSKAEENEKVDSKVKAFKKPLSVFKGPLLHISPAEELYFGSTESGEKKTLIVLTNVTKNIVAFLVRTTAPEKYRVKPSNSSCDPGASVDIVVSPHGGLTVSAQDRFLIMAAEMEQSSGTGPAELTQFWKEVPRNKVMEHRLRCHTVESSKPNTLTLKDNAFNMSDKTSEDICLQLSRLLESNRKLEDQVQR
Briefly: pull-down.

Test [6] addresses T3, recombinant MSP domain of MOSPD2 (282-490), C-terminal His6 (human, UniProt Q8NHP6 282-490).
T3 sequence (looked up): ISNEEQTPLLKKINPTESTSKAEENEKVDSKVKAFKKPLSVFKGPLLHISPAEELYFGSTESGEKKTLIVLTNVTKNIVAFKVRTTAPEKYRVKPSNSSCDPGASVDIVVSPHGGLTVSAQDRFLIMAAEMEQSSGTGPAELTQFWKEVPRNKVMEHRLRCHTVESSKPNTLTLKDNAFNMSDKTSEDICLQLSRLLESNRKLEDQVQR
The test can be described thus: pull-down.

The target of test [7] is T4, recombinant MSP domain of VAP-A K50L (human, UniProt Q9P0L0 8-212, K50L).
T4 sequence (looked up): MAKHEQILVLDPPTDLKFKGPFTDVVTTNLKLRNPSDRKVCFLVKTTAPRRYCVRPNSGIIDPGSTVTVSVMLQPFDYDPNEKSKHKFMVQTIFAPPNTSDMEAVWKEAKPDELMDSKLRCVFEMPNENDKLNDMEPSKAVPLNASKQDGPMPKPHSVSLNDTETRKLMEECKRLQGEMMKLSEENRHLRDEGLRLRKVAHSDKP
The test can be described thus: pull-down.

The target in test [8] is recombinant MSP domain of VAP-B K43L (human, UniProt O95292 1-210, K43L). Briefly: pull-down.
Chain of recombinant MSP domain of VAP-B K43L (O95292 1-210 K43L): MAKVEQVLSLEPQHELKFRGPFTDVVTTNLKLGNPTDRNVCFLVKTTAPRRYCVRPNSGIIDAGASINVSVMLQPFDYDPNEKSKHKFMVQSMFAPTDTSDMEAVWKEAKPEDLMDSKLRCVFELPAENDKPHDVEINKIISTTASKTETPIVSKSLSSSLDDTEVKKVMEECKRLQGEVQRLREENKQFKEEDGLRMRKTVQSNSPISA
Test [9] is described as follows: DHE transport assay between liposomes. It counts as biochemical. Particulars: per cSTD3; absence of functional VAP; 37°C; n = 4. The method in brief: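 LA liposomes (DOPC, 3 mol% MPB-PE; 62.5 µM total lipids final) were preincubated 5 min with 475 nM cSTD3 or pS209 cSTD3 in TN3 buffer (50 mM Tris-HCl pH 8, 75 mM NaCl) at 37°C with stirring. Read-out was DNS-PE emission at 525 nm with excitation at 310 nm. Transport was expressed as mol% DHE = 10×(F−F0)/(Fmax−F0), with F0 set by 10 mM methyl-β-cyclodextrin.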

In test [10] the target is T1, recombinant MSP domain of VAP-A …. Briefly: crystal structure.
Test [11] addresses T5, recombinant MSP domain of MOSPD2 (315-445) (human, UniProt Q8NHP6 315-445).
T5 sequence (looked up): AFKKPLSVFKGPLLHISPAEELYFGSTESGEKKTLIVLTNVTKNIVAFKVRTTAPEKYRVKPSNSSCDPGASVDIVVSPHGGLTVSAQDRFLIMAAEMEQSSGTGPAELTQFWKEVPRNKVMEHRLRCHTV
The test can be described thus: crystal structure.

Square brackets hold non-standard residues; d marks the D form. Ends that are not written are not given here. * marks the point of attachment. Biotin = O=C1N[C@H]2[C@H](CS[C@H]2CCCCC(=O)*)N1; pS = N[C@@H](COP(=O)(O)O)C(=O)O

Chain of recombinant MSP domain of VAP-B (1-210), C-terminal His6 (O95292 1-210): as the sequence (O95292 1-210 K43L) above, with L43K counted along it

Regarding “recombinant MSP domain of VAP-B (1-210), C-terminal His6 (from UniProt O95292 1-210) (domain or fragment)”, the Kd in test [1] came to 7.1 µM.

Turning to “recombinant MSP domain of VAP-A (8-212), C-terminal His6 (from UniProt Q9P0L0 8-212) (domain or fragment)”, in test [1], the Kd is 5.6 µM.

Take “recombinant MSP domain of MOSPD2 (282-490), C-terminal His6 (from UniProt Q8NHP6 282-490) (domain or fragment)”: the figures for the Kd in [2] and in test [1] were 0.35 µM and 1.1 µM, respectively.

On to Biotin-GAMRSILSEDEFYDALSDSES [biotinylated ORP1 FFAT peptide (residues 469-485)], for which the binding result in test [3], in test [4], in test [5], in test [6], in [7] and in [8] was “binds” each time.

B1: cSTD3 (protein)
chain: CLFSGALSEGQFYSPPESFAGSDNESDEEVAGKKSFSAQEREYIRQGKEATAVVDQILAQEENWKFEKNNEYGDTVYTIEVPFHGKTFILKTFLPCPAELVYQEVILQPERMVLWNKTVTACQILQRVEDNTLISYDVSAGAAGGVVSPRDFVNVRRIERRRDRYLSSGIATSHSAKPPTHKYVRGENGPGGFIVLKSASNPRVCTFVWILNTDLKGRLPRYLIHQSLAATMFEFAFHLRQRISELGARA
modifications: left off: GST, N-terminal, cleaved
In the case of B1, the “Initial DHE transport rate” value in [9] is on record as 10.45 DHE molecules/min.

As for GAL[pS]EGQFY[pS]PPE[pS]FAG [phosphorylated FFAT peptide of STARD3 used for crystallisation with VAP-A (GALpSEGQFYpSPPEpSFAG)], the binding result in test [10] is listed as “binds”.

For Biotin-GAMRGALSEGQFY[pS]PPE[pS]FAG [biotinylated STARD3 FFAT peptide (residues 200-216), pS209 + pS213], the binding result in test [5] is listed as “binds”.

Turning to CLFSGAL[pS]EGQFY[pS]PPE[pS]FAG, the binding result in test [11] is given as “binds”.

As a reminder, the Kd is the equilibrium constant for the complex coming apart.

Values taken from publication PMC7705450 (The EMBO Journal, 2020).
